# ChEMBL document CHEMBL4145511, “Synthesis and leishmanicidal activity of eugenol derivatives bearing 1,2,3-triazole functionalities” (Eur J Med Chem, 2018)
# Activity calls are given as the source filed them. The rule behind the calls is not given here.
# How the values were obtained:
# Leishmania amazonensis [1] = experiment: Antileishmanial activity against GFP expressing Leishmania amazonensis WHOM/BR/75/Josefa promastigote forms after 72 hrs by fluorescence assay; type: functional, organism-based
# Method in brief: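 GFP-transfected L. amazonensis WHOM/BR/75/Josefa promastigotes grown at 26 °C in M199 with penicillin, streptomycin, 10% heat-inactivated fetal calf serum and 2% human urine, kept under geneticin selection. Compounds dissolved in DMSO (final ≤1%), medium with 5% HIFCS, 72 h at 27 °C. Fluorescence read at 435/538 nm; triplicates, percent inhibition versus medium-only control.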
# Leishmania amazonensis [2] = experiment: Antileishmanial activity against Leishmania amazonensis WHOM/BR/75/Josefa amastigote forms infected in BALB/c mouse peritoneal macrophages after 48 hrs by optical microscopy; type: functional, organism-based
# Method in brief: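 BALB/c mouse peritoneal macrophages collected in ice-cold DMEM, plated at 2 × 10⁶/mL, and held 1 h at 37 °C with 4% CO₂. Non-adherent cells were washed off with PBS. Stationary-phase promastigotes were added at a 5:1 parasite:macrophage ratio at 35 °C with 5% CO₂, and free parasites were washed off after 4 h. After 48 h of treatment, slides were stained with a hematological dye and parasites were counted by optical microscopy.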
# Leishmania amazonensis [3] = experiment: Antileishmanial activity against Leishmania amazonensis WHOM/BR/75/Josefa amastigote forms infected in BALB/c mouse peritoneal macrophages after 72 hrs by hematological staining-based microscopic analysis; type: functional, organism-based
# Method in brief: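 Peritoneal macrophages from BALB/c mice collected in ice-cold DMEM, plated at 2 × 10⁶/mL in chamber slides, 1 h at 37 °C and 4% CO₂, non-adherent cells washed off. Infected with stationary-phase promastigotes at 5:1 parasite/macrophage, free parasites washed off after 4 h. Treated, then stained with a hematological dye and amastigotes counted by optical microscopy; triplicate means.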
# Peritoneal macrophage [4] = experiment: (§1) Cytotoxicity against BALB/c mouse peritoneal macrophages assessed as increase in LDH release; type: cell-based; details: peritoneal macrophage
# Method in brief: (§2)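 LDH released into the medium from macrophages was read at 340 nm. Cells in 2% Triton X-100 gave maximum release and cells in medium gave minimum release. Release was expressed as percent of the positive control, and the 50% value was obtained by linear regression.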
# [5] = Selectivity index, ratio of LD50 for BALB/c mouse peritoneal macrophages to IC50 for antileishmanial activity against Leishmania amazonensis WHOM/BR/75/Josefa amastigote forms; type: toxicity; details: for selectivity ratio: BALB/c, peritoneal macrophages, read-out: Selectivity Index
# Peritoneal macrophage [6] = experiment: Cytotoxicity against BALB/c mouse peritoneal macrophages at 1 to 100 umol/L after 48 hrs by optical microscopy; type: cell-based
# Leishmania amazonensis [7] = experiment: Antileishmanial activity against Leishmania amazonensis MHOM/BR/75/Josefa promastigote forms by trypan blue assay; type: functional, organism-based
# [8] = as §1; type: cell-based, Peritoneal macrophage; details: BALB/c, peritoneal macrophages, read-out: LD50 (the source's name); method in brief: as §2
# Peritoneal macrophage [9] = experiment: Induction of nitric oxide production in BALB/c mouse peritoneal macrophages; type: functional, cell-based
# [10] = Leishmania amazonensis, WHOM/BR/75/Josefa, 72 h, read-out: IC50
IC50 (Leishmania amazonensis [1]) [µM],Compound,also measured
322,C=CCc1ccc(OCc2cn(Cc3ccc(OC(F)(F)F)cc3)nn2)c(OC)c1,
156,C=CCc1ccc(OCc2cn(Cc3cccc(Br)c3)nn2)c(OC)c1,
817,C=CCc1ccc(OCCCc2cn(Cc3ccc(Cl)cc3)nn2)c(OC)c1,
178,C=CCc1ccc(OCCCc2cn(Cc3ccc(F)c(F)c3)nn2)c(OC)c1,
,MEGLUMINE ANTIMONATE [listing 1 of 2 here],Activity (Leishmania amazonensis [2]): Active
425,C=CCc1ccc(OCc2cn(Cc3ccc(OC)cc3)nn2)c(OC)c1,
,MEGLUMINE ANTIMONATE [listing 2 of 2 here],IC50 (Leishmania amazonensis [3]): 45.5 µg/mL; LD50 (Peritoneal macrophage [4]): 75.5 µg/mL; Selectivity Index [5]: 1.6; Activity (Peritoneal macrophage [6]): Non-Toxic
106,C=CCc1ccc(OCc2cn(Cc3ccc(C)cc3)nn2)c(OC)c1,
,C=CCc1ccc(O)c(OC)c1 [EUGENOL],IC50 (Leishmania amazonensis [7]): 80 µg/mL
913,C=CCc1ccc(OCCCc2cn(Cc3ccccc3Br)nn2)c(OC)c1,
120,C=CCc1ccc(OCCCc2cn(Cc3ccc(OC)cc3)nn2)c(OC)c1,
59.4,C=CCc1ccc(OCc2cn(Cc3ccc(F)cc3)nn2)c(OC)c1,
980,C=CCc1ccc(OCCCc2cn(Cc3cccc(Br)c3)nn2)c(OC)c1,
160,C=CCc1ccc(OCc2cn(Cc3ccccc3Br)nn2)c(OC)c1,
1780,C=CCc1ccc(OCc2cn(Cc3ccc(Cl)cc3)nn2)c(OC)c1,
295,C=CCc1ccc(OCCCc2cn(Cc3ccc(C(F)(F)F)cc3)nn2)c(OC)c1,
32.2,C=CCc1ccc(OCCCc2cn(Cc3ccc(F)cc3)nn2)c(OC)c1,
969,C=CCc1ccc(OCc2cn(Cc3ccc(F)c(F)c3)nn2)c(OC)c1,
37.9,C=CCc1ccc(OCCCc2cn(Cc3ccccc3)nn2)c(OC)c1,
173,C=CCc1ccc(OCCCc2cn(Cc3ccc([N+](=O)[O-])cc3)nn2)c(OC)c1,
993,C=CCc1ccc(OCc2cn(Cc3ccc(Br)cc3)nn2)c(OC)c1,
146,C=CCc1ccc(OCCCc2cn(Cc3ccc(OC(F)(F)F)cc3)nn2)c(OC)c1,
2010,C=CCc1ccc(OCc2cn(Cc3ccc(C(F)(F)F)cc3)nn2)c(OC)c1,
49.2,C=CCc1ccc(OCc2cn(Cc3cc(Cl)ccc3Cl)nn2)c(OC)c1,
130,C=CCc1ccc(OCc2cn(Cc3ccc([N+](=O)[O-])cc3)nn2)c(OC)c1,
287,C=CCc1ccc(OCCCc2cn(Cc3ccc(Br)cc3)nn2)c(OC)c1,
279,C=CCc1ccc(OCCCc2cn(Cc3ccc(I)cc3)nn2)c(OC)c1,
30.2,C=CCc1ccc(OCc2cn(Cc3ccccc3)nn2)c(OC)c1,
2010,C=CCc1ccc(OCc2cn(Cc3ccc(I)cc3)nn2)c(OC)c1,

Compound,IC50 (Leishmania amazonensis [1]) [µM],also measured
C[C@@H]1[C@H](O)[C@@H](C)/C=C/C=C/C=C/C=C/C=C/C=C/C=C/[C@H](O[C@@H]2O[C@H](C)[C@@H](O)[C@H](N)[C@@H]2O)C[C@@H]2O[C@](O)(C[C@@H](O)C[C@@H](O)[C@H](O)CC[C@@H](O)C[C@@H](O)CC(=O)O[C@H]1C)C[C@H](O)[C@H]2C(=O)O [AMPHOTERICIN B],0.4,
N=C(N)c1ccc(OCCCCCOc2ccc(C(=N)N)cc2)cc1 [PENTAMIDINE],4.2,IC50 (Leishmania amazonensis [3]; [10]): 1.8 µM; CC50 [8]: 8.5 µM; selectivity ratio [5]: 4.7
C=CCc1ccc(OCCCc2cn(Cc3ccc(C)cc3)nn2)c(OC)c1,7.4,IC50 (Leishmania amazonensis [3]; [10]): 1.6 µM; CC50 [8]: 212 µM; selectivity ratio [5]: 132; Activity (Peritoneal macrophage [9]): inactive; Activity (Peritoneal macrophage [6]): Non-Toxic; Activity (Leishmania amazonensis [2]): Active
